Data reported in PubChem BioAssay AID623975 (Vanderbilt High Throughput Screening Facility, 2012).

Target: G protein-activated inward rectifier potassium channel 4 (Homo sapiens) + G protein-activated inward rectifier potassium channel 1 (Homo sapiens) (UniProt P48544+P48549)
Test: GIRK1/4 channel activators, Tl+ flux, dose response, cell-based, HEK-293 hGIRK1/4, thallium flux, FluoZin-2, concentration-response (AID 623975)
Details: HEK-293 hGIRK1/4, thallium flux FluoZin-2 fluorescence
Summary of the method: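 Assay system: HEK-293 line stably expressing hGIRK1/4. Schedule: FluoZin-2 AM dye loading ~60 min at room temperature, compound pretreatment 4 min. Detection: FluoZin-2 thallium-flux fluorescence. Evaluation: Vehicle-corrected slope as % of MPD, logistic potency fit. Benchmarks: vehicle baseline, 80 mM MPD maximum. Replication: triplicate wells.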

Chain of G protein-activated inward rectifier potassium channel 4 (Homo sapiens) + G protein-activated inward rectifier potassium channel 1 (Homo sapiens) (P48544 whole entry, looked up): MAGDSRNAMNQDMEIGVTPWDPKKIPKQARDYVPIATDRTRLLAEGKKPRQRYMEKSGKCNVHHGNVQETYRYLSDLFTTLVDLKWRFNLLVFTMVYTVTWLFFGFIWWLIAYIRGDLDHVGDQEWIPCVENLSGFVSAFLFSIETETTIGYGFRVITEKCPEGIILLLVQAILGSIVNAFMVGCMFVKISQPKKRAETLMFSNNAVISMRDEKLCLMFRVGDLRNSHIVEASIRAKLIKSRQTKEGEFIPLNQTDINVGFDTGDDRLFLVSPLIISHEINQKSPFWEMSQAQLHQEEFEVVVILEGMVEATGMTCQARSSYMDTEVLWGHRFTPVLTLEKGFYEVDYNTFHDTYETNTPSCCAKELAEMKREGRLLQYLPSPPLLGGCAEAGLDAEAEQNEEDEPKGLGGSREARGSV
Chain of G protein-activated inward rectifier potassium channel 4 (Homo sapiens) + G protein-activated inward rectifier potassium channel 1 (Homo sapiens) (P48549 whole entry, looked up): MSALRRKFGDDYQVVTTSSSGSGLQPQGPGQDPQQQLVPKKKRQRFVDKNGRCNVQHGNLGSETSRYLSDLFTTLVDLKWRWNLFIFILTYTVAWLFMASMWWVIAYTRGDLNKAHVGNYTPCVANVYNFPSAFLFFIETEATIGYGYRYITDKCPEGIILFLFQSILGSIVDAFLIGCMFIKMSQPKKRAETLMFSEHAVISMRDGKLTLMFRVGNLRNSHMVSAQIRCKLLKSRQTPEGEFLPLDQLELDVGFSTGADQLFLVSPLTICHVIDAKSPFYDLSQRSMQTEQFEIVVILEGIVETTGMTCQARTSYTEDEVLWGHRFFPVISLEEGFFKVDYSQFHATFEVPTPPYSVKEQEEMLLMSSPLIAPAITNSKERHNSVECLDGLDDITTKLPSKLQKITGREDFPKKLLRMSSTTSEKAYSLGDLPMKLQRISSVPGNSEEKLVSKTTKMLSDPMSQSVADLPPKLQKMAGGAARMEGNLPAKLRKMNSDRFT

## Cc1cc(NC(=O)Nc2ccc(F)c(F)c2)n(-c2ccccc2)n1
  EC50: 1120 nM
